Data from ChEMBL document CHEMBL1136726, “Synthesis and characterization of iodine-123 labeled 2beta-carbomethoxy-3beta-(4'-((Z)-2-iodoethenyl)phenyl)nortropane. A ligand for in vivo imaging of serotonin transporters by single-photon-emission tomography” (J Med Chem, 2003).

Experiments:
Rattus norvegicus [1] = assay: Distribution of radioactivity in rat muscle tissue 60 min after intravenous administration of iodine labeled compound; type: ADME, organism-based; settings: in vivo, 1 h
Method in brief: (§1)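 Tail-vein injection of [123I]ZIENT (10 μCi in 0.2 mL 10% EtOH/0.9% NaCl, then 0.4 mL saline flush) into ketamine-anaesthetised male Sprague–Dawley rats (225–300 g). Animals were killed by cardiac excision at set times. Organs were excised, rinsed, blotted, weighed and gamma-counted. % dose/g was calculated against diluted aliquots of injectate. Mean ± SE, n=4–5.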

Rattus norvegicus [2] = assay: Distribution of radioactivity in rat brain cerebellum 30 min after intravenous administration of iodine labeled compound; type: ADME, organism-based; settings: in vivo, 0.5 h
Method in brief: (§2)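 Male Sprague–Dawley rats (225–300 g) under ketamine received 10 µCi radioligand iv (tail vein) in 10% EtOH/saline. Hypothalamus, prefrontal cortex, striatum, pons and cerebellum were dissected, weighed and gamma-counted. % injected dose/g was taken from decay-corrected counts versus diluted dose. Mean ± SE and range, n=5 (5, 30 min) or 4 (60, 120 min).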

Rattus norvegicus [3] = assay: Distribution of radioactivity in rat lung 30 min after intravenous administration of iodine labeled compound; type: ADME, organism-based; settings: in vivo, 0.5 h; method in brief: as §1
Rattus norvegicus [4] = assay: Ratio of distribution of radioactivity in rat brain region hypothalamus and cerebellum 60 min after intravenous administration of iodine labeled compound in absence of blocker in study 2; type: ADME, organism-based; settings: in vivo, 1 h
Rattus norvegicus [5] = assay: Distribution of radioactivity in rat brain pons 60 min after intravenous administration of iodine labeled compound; type: ADME, organism-based; settings: in vivo, 1 h; method in brief: as §2
Rattus norvegicus [6] = assay: Distribution of radioactivity in rat brain region prefrontal cortex 60 min after intravenous administration of iodine labeled compound in presence of fluvoxamine blocker in study 1; type: ADME, organism-based; settings: in vivo, 1 h
Method in brief: (§3)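 Male Sprague–Dawley rats (250–300 g), ketamine-anesthetized. Blocker (2 mg/kg) or none was given iv 15 min before tail-vein radioligand (10 µCi in 0.2 mL 10% EtOH/saline). Rats were killed at 60 min with im pentobarbital. Brain regions were dissected, weighed and gamma-counted. % dose/g was taken from decay-corrected, background-subtracted counts versus the injected dose.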

Rattus norvegicus [7] = assay: Distribution of radioactivity in rat liver 120 min after intravenous administration of iodine labeled compound; type: ADME, organism-based; settings: in vivo, 2 h; method in brief: as §1
Rattus norvegicus [8] = assay: Distribution of radioactivity in rat brain pons 5 min after intravenous administration of iodine labeled compound; type: ADME, organism-based; settings: in vivo; method in brief: as §2
Rattus norvegicus [9] = assay: Distribution of radioactivity in rat brain region pons 60 min after intravenous administration of iodine labeled compound in presence of reboxetine blocker in study 2; type: ADME, organism-based; settings: in vivo, 1 h; method in brief: as §3
Rattus norvegicus [10] = assay: Distribution of radioactivity in rat brain cerebellum 60 min after intravenous administration of iodine labeled compound; type: ADME, organism-based; settings: in vivo, 1 h; method in brief: as §2
Rattus norvegicus [11] = assay: Distribution of radioactivity in rat brain prefrontal cortex 120 min after intravenous administration of iodine labeled compound; type: ADME, organism-based; settings: in vivo, 2 h; method in brief: as §2
Rattus norvegicus [12] = assay: Ratio of distribution of radioactivity in rat brain prefrontal cortex and cerebellum 120 min after intravenous administration of iodine labeled compound; type: ADME, organism-based; settings: in vivo, 2 h
Method in brief: (§4)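 Male Sprague–Dawley rats (225–300 g) under ketamine anaesthesia were given [123I]ZIENT (10 μCi) in 0.2 mL 10% EtOH/0.9% NaCl into the tail vein, with a saline flush. Hypothalamus, prefrontal cortex, striatum, pons and cerebellum were dissected and gamma-counted. % injected dose/g came from decay-corrected counts against the diluted injected dose, and region/cerebellum ratios were taken from these. Mean ± SE, n=4–5.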

Rattus norvegicus [13] = assay: Distribution of radioactivity in rat brain region hypothalamus 60 min after intravenous administration of iodine labeled compound in absence of blocker in study 1; type: ADME, organism-based; settings: in vivo, 1 h; method in brief: as §3
Rattus norvegicus [14] = assay: Ratio of distribution of radioactivity in rat brain region hypothalamus and cerebellum 60 min after intravenous administration of iodine labeled compound in presence of reboxetine blocker in study 2; type: ADME, organism-based; settings: in vivo, 1 h
Rattus norvegicus [15] = assay: Distribution of radioactivity in rat kidney 30 min after intravenous administration of iodine labeled compound; type: ADME, organism-based; settings: in vivo, 0.5 h; method in brief: as §1
[16] = target: Sodium-dependent serotonin transporter (Homo sapiens, UniProt P31645); assay: In vitro competitive binding versus [3H]citalopram in murine kidney cells transfected with cDNA for human serotonin transporter (SERT); type: cell-based
Sodium-dependent serotonin transporter, sequence (P31645 whole entry): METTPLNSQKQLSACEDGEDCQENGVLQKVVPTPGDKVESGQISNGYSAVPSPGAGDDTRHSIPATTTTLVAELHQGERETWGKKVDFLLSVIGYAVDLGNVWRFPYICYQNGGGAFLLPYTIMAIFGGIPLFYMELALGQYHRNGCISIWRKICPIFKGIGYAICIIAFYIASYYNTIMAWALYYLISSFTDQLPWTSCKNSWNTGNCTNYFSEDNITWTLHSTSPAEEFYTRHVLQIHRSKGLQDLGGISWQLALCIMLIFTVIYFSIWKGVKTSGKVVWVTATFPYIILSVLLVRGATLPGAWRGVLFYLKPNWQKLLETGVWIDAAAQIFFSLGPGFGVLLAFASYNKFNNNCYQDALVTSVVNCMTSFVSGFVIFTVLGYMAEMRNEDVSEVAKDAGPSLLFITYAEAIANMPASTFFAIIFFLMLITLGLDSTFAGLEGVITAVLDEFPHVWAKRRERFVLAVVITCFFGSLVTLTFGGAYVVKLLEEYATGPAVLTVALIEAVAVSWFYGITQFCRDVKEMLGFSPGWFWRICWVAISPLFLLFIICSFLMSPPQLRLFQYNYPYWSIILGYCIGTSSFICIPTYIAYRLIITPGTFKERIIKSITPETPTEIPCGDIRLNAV

Rattus norvegicus [17] = assay: Ratio of distribution of radioactivity in rat brain region striatum and cerebellum 60 min after intravenous administration of iodine labeled compound in absence of blocker in study 1; type: ADME, organism-based; settings: in vivo, 1 h
Rattus norvegicus [18] = assay: Ratio of distribution of radioactivity in rat brain prefrontal cortex and cerebellum 30 min after intravenous administration of iodine labeled compound; type: ADME, organism-based; settings: in vivo, 0.5 h; method in brief: as §4
[19] = target: Sodium-dependent noradrenaline transporter (Homo sapiens, UniProt P23975); assay: In vitro competitive binding versus [3H]- […] in murine kidney cells transfected with cDNA for human norepinephrine transporter (NET); type: cell-based
Sodium-dependent noradrenaline transporter, sequence (P23975 whole entry): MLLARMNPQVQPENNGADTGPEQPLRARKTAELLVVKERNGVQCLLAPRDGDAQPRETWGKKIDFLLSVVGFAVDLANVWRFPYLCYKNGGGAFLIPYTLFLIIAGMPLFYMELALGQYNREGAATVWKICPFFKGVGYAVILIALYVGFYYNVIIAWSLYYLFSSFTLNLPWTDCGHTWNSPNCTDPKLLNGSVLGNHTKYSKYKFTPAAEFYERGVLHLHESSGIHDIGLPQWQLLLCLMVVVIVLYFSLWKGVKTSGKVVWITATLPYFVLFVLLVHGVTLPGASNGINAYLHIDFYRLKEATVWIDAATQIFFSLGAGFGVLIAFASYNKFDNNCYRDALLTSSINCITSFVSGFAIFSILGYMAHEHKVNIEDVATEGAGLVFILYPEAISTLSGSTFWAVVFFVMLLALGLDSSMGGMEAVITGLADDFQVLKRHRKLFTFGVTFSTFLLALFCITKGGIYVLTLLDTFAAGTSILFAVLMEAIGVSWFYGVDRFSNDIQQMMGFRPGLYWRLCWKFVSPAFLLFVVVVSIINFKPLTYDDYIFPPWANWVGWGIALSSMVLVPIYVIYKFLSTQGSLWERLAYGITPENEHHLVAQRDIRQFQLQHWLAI

Rattus norvegicus [20] = assay: Distribution of radioactivity in rat brain region prefrontal cortex 60 min after intravenous administration of iodine labeled compound in presence of reboxetine blocker in study 2; type: ADME, organism-based; settings: in vivo, 1 h; method in brief: as §3
Rattus norvegicus [21] = assay: Distribution of radioactivity in rat kidney 60 min after intravenous administration of iodine labeled compound; type: ADME, organism-based; settings: in vivo, 1 h; method in brief: as §1
Rattus norvegicus [22] = assay: Distribution of radioactivity in rat kidney 120 min after intravenous administration of iodine labeled compound; type: ADME, organism-based; settings: in vivo, 2 h; method in brief: as §1
Rattus norvegicus [23] = assay: Distribution of radioactivity in rat blood 30 min after intravenous administration of iodine labeled compound; type: ADME, organism-based; settings: in vivo, 0.5 h
Method in brief: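 Male Sprague–Dawley rats (225–300 g) under ketamine received 10 µCi radioligand in 0.2 mL 10% EtOH/0.9% NaCl via tail vein, then a saline flush. Killed by cardiac excision at set times. Organs were excised, weighed and gamma-counted. % dose/g was taken against diluted injectate. Mean ± SE and range, n=4 (5 min) or 5 (30–120 min).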

Rattus norvegicus [24] = assay: Ratio of distribution of radioactivity in rat brain prefrontal cortex and cerebellum 60 min after intravenous administration of iodine labeled compound; type: ADME, organism-based; settings: in vivo, 1 h; method in brief: as §4
Rattus norvegicus [25] = assay: Distribution of radioactivity in rat brain region striatum 60 min after intravenous administration of iodine labeled compound in absence of blocker in study 1; type: ADME, organism-based; settings: in vivo, 1 h
Method in brief: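 Male Sprague–Dawley rats (250–300 g), ketamine-anaesthetised, received [123I]ZIENT (10 μCi) in 0.2 mL 10% ethanol/0.9% NaCl via the tail vein. […] Rats were killed at 60 min with pentobarbital, brain regions dissected and gamma-counted. Values are % dose/g from decay-corrected, background-subtracted counts against the diluted injected dose.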

Rattus norvegicus [26] = assay: Ratio of distribution of radioactivity in rat brain hypothalamus and cerebellum 60 min after intravenous administration of iodine labeled compound; type: ADME, organism-based; settings: in vivo, 1 h; method in brief: as §4
Rattus norvegicus [27] = assay: Distribution of radioactivity in rat brain pons 30 min after intravenous administration of iodine labeled compound; type: ADME, organism-based; settings: in vivo, 0.5 h; method in brief: as §2
Rattus norvegicus [28] = assay: Ratio of distribution of radioactivity in rat brain region striatum and cerebellum 60 min after intravenous administration of iodine labeled compound in presence of reboxetine blocker in study 2; type: ADME, organism-based; settings: in vivo, 1 h
Rattus norvegicus [29] = assay: Distribution of radioactivity in rat spleen 5 min after intravenous administration of iodine labeled compound; type: ADME, organism-based; settings: in vivo; method in brief: as §1
Rattus norvegicus [30] = assay: Distribution of radioactivity in rat heart 30 min after intravenous administration of iodine labeled compound; type: ADME, organism-based; settings: in vivo, 0.5 h; method in brief: as §1
Rattus norvegicus [31] = assay: Distribution of radioactivity in rat thyroid 60 min after intravenous administration of iodine labeled compound; type: ADME, organism-based, Thyroid gland; settings: in vivo, 1 h; method in brief: as §1
Rattus norvegicus [32] = assay: Ratio of distribution of radioactivity in rat brain hypothalamus and cerebellum 120 min after intravenous administration of iodine labeled compound; type: ADME, organism-based; settings: in vivo, 2 h; method in brief: as §4
Rattus norvegicus [33] = assay: Distribution of radioactivity in rat heart 5 min after intravenous administration of iodine labeled compound; type: ADME, organism-based; settings: in vivo; method in brief: as §1
Rattus norvegicus [34] = assay: Distribution of radioactivity in rat brain hypothalamus 30 min after intravenous administration of iodine labeled compound; type: ADME, organism-based; settings: in vivo, 0.5 h; method in brief: as §2
Rattus norvegicus [35] = assay: Distribution of radioactivity in rat brain region hypothalamus 60 min after intravenous administration of iodine labeled compound in presence of fluvoxamine blocker in study 1; type: ADME, organism-based; settings: in vivo, 1 h; method in brief: as §3
Rattus norvegicus [36] = assay: Distribution of radioactivity in rat brain 5 min after intravenous administration of iodine labeled compound; type: ADME, organism-based; settings: in vivo

## COC(=O)[C@@H]1C2CCC(C[C@@H]1c1ccc(/C=C\I)cc1)N2 (stereo partly specified)
Rattus norvegicus [1]
  Distribution (dose/g): 0.2%
Rattus norvegicus [2]
  Distribution (dose/g): 0.32%
Rattus norvegicus [3]
  Distribution (dose/g): 1.59%
Rattus norvegicus [4]
  Distribution (dose/g): 3.95%
Rattus norvegicus [5]
  Distribution (dose/g): 0.59%
Rattus norvegicus [6]
  Distribution (dose/g): 0.28%
Rattus norvegicus [7]
  Distribution (dose/g): 0.23%
Rattus norvegicus [8]
  Distribution (dose/g): 0.59%
Rattus norvegicus [9]
  Distribution (dose/g): 0.53%
Rattus norvegicus [10]
  Distribution (dose/g): 0.25%
Rattus norvegicus [11]
  Distribution (dose/g): 0.49%
Rattus norvegicus [12]
  Distribution (dose/g): 4.08%
Rattus norvegicus [13]
  Distribution (dose/g): 0.92%
Rattus norvegicus [14]
  Distribution (dose/g): 2.83%
Rattus norvegicus [15]
  Distribution (dose/g): 0.49%
[16]
  Ki: 0.05 nM
Rattus norvegicus [17]
  Distribution (dose/g): 3.17%
Rattus norvegicus [18]
  Distribution (dose/g): 2.56%
[19]
  Ki: 24 nM
Rattus norvegicus [20]
  Distribution (dose/g): 0.69%
Rattus norvegicus [21]
  Distribution (dose/g): 0.34%
Rattus norvegicus [22]
  Distribution (dose/g): 0.31%
Rattus norvegicus [23]
  Distribution (dose/g): 0.4%
Rattus norvegicus [24]
  Distribution (dose/g): 3.28%
Rattus norvegicus [25]
  Distribution (dose/g): 0.76%
Rattus norvegicus [26]
  Distribution (dose/g): 3.08%
Rattus norvegicus [27]
  Distribution (dose/g): 0.6%
Rattus norvegicus [28]
  Distribution (dose/g): 3.04%
Rattus norvegicus [29]
  Distribution (dose/g): 1.81%
Rattus norvegicus [30]
  Distribution (dose/g): 0.36%
Rattus norvegicus [31]
  Distribution (dose/g): 0.8%
Rattus norvegicus [32]
  Distribution (dose/g): 4.92%
Rattus norvegicus [33]
  Distribution (dose/g): 0.81%
Rattus norvegicus [34]
  Distribution (dose/g): 0.76%
Rattus norvegicus [35]
  Distribution (dose/g): 0.31%
Rattus norvegicus [36]
  Distribution (dose/g): 0.83%
